According to ChEMBL document CHEMBL5058577, “EUbOPEN Chemogenomics Library 2 (Multiplex)” (2022):

Test system: U2OS
Experiment: Multiplex assay against U2OS
Assay type: toxicity, cell-based
Settings: human
Summary of the method: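 Compound was added to live cells that had been stained at seeding with Hoechst33342, BioTracker Green Microtubule Cytoskeleton Dye, MitoTracker Red and Annexin V Alexa Fluor 680, and imaging followed on a CQ1 microscope at 37°C and 5% CO2. CellPathfinder machine-learning gating divided cells into Hoechst high-intensity objects or normal cells, normal cells into healthy, pyknosed or fragmented nuclei, and pyknosed cells into mitotic or apoptotic. Tubulin, mitochondrial-mass and membrane-permeability phenotypes are per cents of healthy-nucleus cells.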

[1] = 12 h, 1 µM, compound concentration 1 uM, replicate 1
[2] = 12 h, 1 µM, compound concentration 1 uM, replicate 2
[3] = 12 h, 10 µM, compound concentration 10 uM, replicate 1
[4] = 12 h, 10 µM, compound concentration 10 uM, replicate 2
[5] = 24 h, 1 µM, compound concentration 1 uM, replicate 1
[6] = 24 h, 1 µM, compound concentration 1 uM, replicate 2
[7] = 24 h, 10 µM, compound concentration 10 uM, replicate 1
[8] = 24 h, 10 µM, compound concentration 10 uM, replicate 2
[9] = 48 h, 1 µM, compound concentration 1 uM, replicate 1
[10] = 48 h, 1 µM, compound concentration 1 uM, replicate 2
[11] = 48 h, 10 µM, compound concentration 10 uM, replicate 1
[12] = 48 h, 10 µM, compound concentration 10 uM, replicate 2

Question: Which results are given for `CSCC[C@H](NC=O)C(=O)N[C@@H](CC(C)C)C(=O)N[C@@H](Cc1ccccc1)C(=O)O`?
Answer: Population Apoptotic (%) [1]: 73%; Population Fragmented Nuclei (%) [1]: 29%; Population Mitochondria Different-Phenotype (%) [1]: 4%; Population Mitotic Cells (%) [1]: 26%; Total Cell Count [1]: 254; Population Apoptotic (%) [2]: 100%; Population Fragmented Nuclei (%) [2]: 17%; Population Healthy Nuclei (%) [2]: 75%; Population Mitochondria Different-Phenotype (%) [2]: 3%; Population Mitotic Cells (%) [2]: 0%; Total Cell Count [2]: 135; Population Apoptotic (%) [3]: 69%; Population Fragmented Nuclei (%) [3]: 23%; Population Healthy Nuclei (%) [3]: 70%; Population Mitochondria Different-Phenotype (%) [3]: 1%; Population Mitotic Cells (%) [3]: 30%; Total Cell Count [3]: 202; Population Apoptotic (%) [4]: 90%; Population Fragmented Nuclei (%) [4]: 16%; Population Healthy Nuclei (%) [4]: 74%; Population Membrane Permeable-Phenotype (%) [4]: 4%; Population Mitochondria Different-Phenotype (%) [4]: 2%; Total Cell Count [4]: 123; Population Apoptotic (%) [5]: 91%; Population Fragmented Nuclei (%) [5]: 24%; Population Mitochondria Different-Phenotype (%) [5]: 3%; Population Mitotic Cells (%) [5]: 8%; Total Cell Count [5]: 288; Population Apoptotic (%) [6]: 90%; Population Fragmented Nuclei (%) [6]: 17%; Population Healthy Nuclei (%) [6]: 75%; Population Mitochondria Different-Phenotype (%) [6]: 0%; Total Cell Count [6]: 147; Population Apoptotic (%) [7]: 76%; Population Fragmented Nuclei (%) [7]: 23%; Population Healthy Nuclei (%) [7]: 68%; Population Mitochondria Different-Phenotype (%) [7]: 1%; Population Mitotic Cells (%) [7]: 23%; Total Cell Count [7]: 247; Population Apoptotic (%) [8]: 100%; Population Fragmented Nuclei (%) [8]: 19%; Population Healthy Nuclei (%) [8]: 70%; Population Membrane Permeable-Phenotype (%) [8]: 8%; Population Mitochondria Different-Phenotype (%) [8]: 2%; Population Mitotic Cells (%) [8]: 0%; Total Cell Count [8]: 147; Population Fragmented Nuclei (%) [9]: 16%; Population Healthy Nuclei (%) [9]: 75%; Population Membrane Permeable-Phenotype (%) [9]: 4%; Population Mitochondria Different-Phenotype (%) [9]: 3%; Population Mitotic Cells (%) [9]: 15%; Total Cell Count [9]: 411; Population Fragmented Nuclei (%) [10]: 18%; Population Healthy Nuclei (%) [10]: 68%; Population Mitochondria Different-Phenotype (%) [10]: 1%; Population Mitotic Cells (%) [10]: 3%; Total Cell Count [10]: 202; Population Apoptotic (%) [11]: 90%; Population Fragmented Nuclei (%) [11]: 20%; Population Healthy Nuclei (%) [11]: 70%; Population Membrane Permeable-Phenotype (%) [11]: 4%; Population Mitochondria Different-Phenotype (%) [11]: 2%; Population Mitotic Cells (%) [11]: 9%; Total Cell Count [11]: 362; Population Apoptotic (%) [12]: 100%; Population Fragmented Nuclei (%) [12]: 53%; Population Healthy Nuclei (%) [12]: 25%; Population Membrane Permeable-Phenotype (%) [12]: 80%; Population Mitochondria Different-Phenotype (%) [12]: 50%; Population Mitotic Cells (%) [12]: 0%; Total Cell Count [12]: 41

Question: Which results are given for `Cc1nc2ccc(Oc3ccc(F)cc3)cc2c(=O)n1C[C@H]1CCCN(C(C)C)C1.Cl`?
Answer: Population Apoptotic (%) [1]: 83%; Population Fragmented Nuclei (%) [1]: 25%; Population Healthy Nuclei (%) [1]: 64%; Population Hoechst High Intensity Objects (%) [1]: 3%; Population Membrane Permeable-Phenotype (%) [1]: 9%; Population Mitochondria Different-Phenotype (%) [1]: 3%; Population Mitotic Cells (%) [1]: 16%; Population Normal (%) [1]: 96%; Population Pyknosed Nuclei (%) [1]: 10%; Population Tubulin-Different-Phenotype (%) [1]: 7%; Total Cell Count [1]: 244; Population Apoptotic (%) [2]: 60%; Population Fragmented Nuclei (%) [2]: 14%; Population Healthy Nuclei (%) [2]: 81%; Population Hoechst High Intensity Objects (%) [2]: 1%; Population Membrane Permeable-Phenotype (%) [2]: 17%; Population Mitochondria Different-Phenotype (%) [2]: 7%; Population Mitotic Cells (%) [2]: 40%; Population Normal (%) [2]: 98%; Population Pyknosed Nuclei (%) [2]: 4%; Population Tubulin-Different-Phenotype (%) [2]: 9%; Total Cell Count [2]: 125; Population Apoptotic (%) [3]: 65%; Population Fragmented Nuclei (%) [3]: 25%; Population Healthy Nuclei (%) [3]: 59%; Population Hoechst High Intensity Objects (%) [3]: 3%; Population Membrane Permeable-Phenotype (%) [3]: 58%; Population Mitochondria Different-Phenotype (%) [3]: 61%; Population Mitotic Cells (%) [3]: 35%; Population Normal (%) [3]: 96%; Population Pyknosed Nuclei (%) [3]: 15%; Population Tubulin-Different-Phenotype (%) [3]: 63%; Total Cell Count [3]: 268; Population Apoptotic (%) [4]: 78%; Population Fragmented Nuclei (%) [4]: 24%; Population Healthy Nuclei (%) [4]: 58%; Population Hoechst High Intensity Objects (%) [4]: 4%; Population Membrane Permeable-Phenotype (%) [4]: 25%; Population Mitochondria Different-Phenotype (%) [4]: 75%; Population Mitotic Cells (%) [4]: 21%; Population Normal (%) [4]: 95%; Population Pyknosed Nuclei (%) [4]: 17%; Population Tubulin-Different-Phenotype (%) [4]: 47%; Total Cell Count [4]: 86; Population Apoptotic (%) [5]: 78%; Population Fragmented Nuclei (%) [5]: 23%; Population Healthy Nuclei (%) [5]: 65%; Population Hoechst High Intensity Objects (%) [5]: 4%; Population Membrane Permeable-Phenotype (%) [5]: 7%; Population Mitochondria Different-Phenotype (%) [5]: 5%; Population Mitotic Cells (%) [5]: 21%; Population Normal (%) [5]: 95%; Population Pyknosed Nuclei (%) [5]: 10%; Population Tubulin-Different-Phenotype (%) [5]: 4%; Total Cell Count [5]: 276; Population Apoptotic (%) [6]: 80%; Population Fragmented Nuclei (%) [6]: 21%; Population Healthy Nuclei (%) [6]: 71%; Population Hoechst High Intensity Objects (%) [6]: 2%; Population Membrane Permeable-Phenotype (%) [6]: 11%; Population Mitochondria Different-Phenotype (%) [6]: 9%; Population Mitotic Cells (%) [6]: 20%; Population Normal (%) [6]: 97%; Population Pyknosed Nuclei (%) [6]: 6%; Population Tubulin-Different-Phenotype (%) [6]: 8%; Total Cell Count [6]: 146; Population Apoptotic (%) [7]: 77%; Population Fragmented Nuclei (%) [7]: 25%; Population Healthy Nuclei (%) [7]: 57%; Population Hoechst High Intensity Objects (%) [7]: 4%; Population Membrane Permeable-Phenotype (%) [7]: 37%; Population Mitochondria Different-Phenotype (%) [7]: 63%; Population Mitotic Cells (%) [7]: 22%; Population Normal (%) [7]: 95%; Population Pyknosed Nuclei (%) [7]: 16%; Population Tubulin-Different-Phenotype (%) [7]: 47%; Total Cell Count [7]: 297; Population Apoptotic (%) [8]: 76%; Population Fragmented Nuclei (%) [8]: 22%; Population Healthy Nuclei (%) [8]: 52%; Population Hoechst High Intensity Objects (%) [8]: 6%; Population Membrane Permeable-Phenotype (%) [8]: 22%; Population Mitochondria Different-Phenotype (%) [8]: 62%; Population Mitotic Cells (%) [8]: 23%; Population Normal (%) [8]: 93%; Population Pyknosed Nuclei (%) [8]: 24%; Population Tubulin-Different-Phenotype (%) [8]: 40%; Total Cell Count [8]: 91; Population Apoptotic (%) [9]: 84%; Population Fragmented Nuclei (%) [9]: 19%; Population Healthy Nuclei (%) [9]: 69%; Population Hoechst High Intensity Objects (%) [9]: 1%; Population Membrane Permeable-Phenotype (%) [9]: 7%; Population Mitochondria Different-Phenotype (%) [9]: 5%; Population Mitotic Cells (%) [9]: 15%; Population Normal (%) [9]: 98%; Population Pyknosed Nuclei (%) [9]: 10%; Population Tubulin-Different-Phenotype (%) [9]: 4%; Total Cell Count [9]: 371; Population Apoptotic (%) [10]: 93%; Population Healthy Nuclei (%) [10]: 72%; Population Hoechst High Intensity Objects (%) [10]: 0%; Population Mitotic Cells (%) [10]: 6%; Population Normal (%) [10]: 99%; Population Pyknosed Nuclei (%) [10]: 7%; Population Tubulin-Different-Phenotype (%) [10]: 6%; Total Cell Count [10]: 213; Population Apoptotic (%) [11]: 77%; Population Fragmented Nuclei (%) [11]: 29%; Population Healthy Nuclei (%) [11]: 54%; Population Hoechst High Intensity Objects (%) [11]: 5%; Population Membrane Permeable-Phenotype (%) [11]: 29%; Population Mitochondria Different-Phenotype (%) [11]: 36%; Population Mitotic Cells (%) [11]: 22%; Population Normal (%) [11]: 94%; Population Pyknosed Nuclei (%) [11]: 16%; Population Tubulin-Different-Phenotype (%) [11]: 23%; Total Cell Count [11]: 380; Population Apoptotic (%) [12]: 88%; Population Healthy Nuclei (%) [12]: 51%; Population Hoechst High Intensity Objects (%) [12]: 8%; Population Membrane Permeable-Phenotype (%) [12]: 27%; Population Mitochondria Different-Phenotype (%) [12]: 41%; Population Mitotic Cells (%) [12]: 11%; Population Normal (%) [12]: 91%; Population Pyknosed Nuclei (%) [12]: 19%; Population Tubulin-Different-Phenotype (%) [12]: 35%; Total Cell Count [12]: 103
